RanGTP-Imp inh: inhibitors of RanGTP-importin-beta interaction, primary screen, biochemical, FRET, CFP-Ran, YFP-importin-beta, homogeneous. cell-free CFP-Ran/YFP-importin-beta FRET ratio. inhibition, % (no concentration beside the values). actives 1.1% (n = 300,000);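 active means more than half of the replicate wells show a fall in the fluorescence ratio signal beyond about 16%, limit read from the data, passing the limit was not always enough; inconclusive means exactly half of the replicate wells pass the set limit; inactive means fewer than half of replicates pass the limit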;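 further: 0% = DMSO wells and 100% = Ran loaded with GDP instead of GTP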
Runt-SMMHC FRET: inhibitors of human RUNX1 Runt domain binding to CBFb-SMMHC; Cerulean-Runt/Venus-CBFb-SMMHC FRET ratio 530/480, 1 h; actives 0.74% (n = 220,000); inhibition, % at 20 µM; Q01196+Q13951; AID 1434;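 active means mean inhibition across duplicate retests at 20 µM reaching about 50%, limit read from the data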;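 further: 0% = DMSO wells and 100% = wells with excess untagged CBFb-SMMHC; inhibitors lower the FRET ratio by blocking Runt binding to CBFb-SMMHC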
Runt-CBFb FRET: Runt domain-CBFb interaction inhibition. Cerulean-Runt/Venus-CBFb FRET ratio 530/480, 1 h. inhibition, % at 20 µM. actives 0.46% (n = 220,000). AID 1496;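 active means inhibition over about 50% at 20 µM in the single-dose screen, limit read from the data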;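 further: 0% = DMSO wells and 100% = excess unlabeled CBFb competitor control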
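Assay system: Cerulean-Runt domain fusion protein, energy donor; Signal: fluorescence energy transfer, 422 nm excitation, 530/480 nm emission; Timing: 1 h compound exposure, room temperature; Control set: unlabeled CBFb; Medium: Tris buffer pH 7.5 with salts and BSA; Compound: single test concentration of 20 µM, 1% DMSO final; Probe or stimulus: Venus-CBFb 100 nM.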
LANA-H2A inh: blocks KSHV LANA binding to histone H2A/H2B; actives 0.6% (n = 320,000); Q9QR71; inhibition, % (concentration not given with the values); cell-free LANA-H2A/H2B peptide, fluorescence polarization; AID 2629; in the data active means inhibition mostly above about 10%, no sharp cut-off; inactive means mostly below about 6.7%
HDAC3 inh: blocks human histone deacetylase 3. O15379. inhibition, % at 8.3 µM. actives 0.15% (n = 320,000). recombinant HDAC3, fluorogenic peptide/trypsin coupled, fluorescence; in the data active means inhibition above about 26%, passing the limit was not always enough; inconclusive means no clear call, values can overlap the other calls
Target sequence (O15379 whole entry, looked up): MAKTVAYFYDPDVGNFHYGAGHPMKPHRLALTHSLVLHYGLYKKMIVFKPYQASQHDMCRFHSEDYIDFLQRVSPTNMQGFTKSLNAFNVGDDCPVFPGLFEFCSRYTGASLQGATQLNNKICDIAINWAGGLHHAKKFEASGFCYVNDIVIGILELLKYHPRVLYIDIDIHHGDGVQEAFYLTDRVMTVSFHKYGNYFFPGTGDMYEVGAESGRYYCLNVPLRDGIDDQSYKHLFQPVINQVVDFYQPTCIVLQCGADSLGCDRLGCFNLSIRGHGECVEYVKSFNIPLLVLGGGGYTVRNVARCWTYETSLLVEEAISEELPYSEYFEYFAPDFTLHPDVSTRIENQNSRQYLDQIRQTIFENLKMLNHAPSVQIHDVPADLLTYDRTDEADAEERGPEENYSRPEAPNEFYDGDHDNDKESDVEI
CaV13 ICDI inh: Primary screen for inhibitors of IQ motif and Ca2+-dependent inactivation inhibitor domain binding in CACNA1D, Förster resonance energy transfer in living cells, …; HEK cells, CFP/YFP FRET ICDI-IQ, plate reader, 10 min; percent FRET-ratio fall versus neutral wells; inhibition, % at 12.3 µM; actives 0.098% (n = 340,000); AID 743397;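 active means mean replicate inhibition of at least 30% and at least 1% of replicates passing that level; inconclusive means only one of the two criteria is met; inactive means neither criterion is met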;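 further: 0% = median of the neutral control wells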
An asterisk follows results filed as active. In the library only some 1.9% were active in any assay of this set; here they are far more common.

For COc1ccc(CNC2CC(C)N(C)CC2C)cc1OC (stereo not given) the results were RanGTP-Imp inh 1, LANA-H2A inh 4, HDAC3 inh -1 and CaV13 ICDI inh -5.
For COc1ccccc1C(=O)NCCCNc1nc2cc(C)cc(C)c2cc1C#N the results were CaV13 ICDI inh -11.
For Cc1ccc(-n2sc3ccccc3c2=O)cc1S(=O)(=O)N1CCCCC1 the results were RanGTP-Imp inh 3, Runt-SMMHC FRET 22, Runt-CBFb FRET -35, LANA-H2A inh 6, HDAC3 inh 39* and CaV13 ICDI inh -5.
COc1cc2c(cc1OC)C(SC)=NC1(CCCC1)C2 was read as RanGTP-Imp inh -1, Runt-SMMHC FRET -7, Runt-CBFb FRET 1, LANA-H2A inh 1, HDAC3 inh -4 and CaV13 ICDI inh -3.
`Cc1cc2cc(C)c(NCCNC(=O)c3ccccc3F)nc2cc1C` gave RanGTP-Imp inh 0, Runt-SMMHC FRET -2, Runt-CBFb FRET 3, LANA-H2A inh 6, HDAC3 inh -4 and CaV13 ICDI inh 3.
Screening CCC(CC)c1nnc(NC(=O)C2COc3ccccc3O2)s1 (stereo not given) returned RanGTP-Imp inh 21*, Runt-SMMHC FRET 1, Runt-CBFb FRET -1, LANA-H2A inh 1, HDAC3 inh -2 and CaV13 ICDI inh -6.
`Cc1cc(NCCN2CCOCC2)n2nc(C)c(-c3ccccc3)c2n1` gave RanGTP-Imp inh 0, Runt-SMMHC FRET 3, Runt-CBFb FRET 0, LANA-H2A inh -1 and HDAC3 inh 7.
NC(=O)c1c(-c2ccccc2)oc2ccc(O)cc12 was read as RanGTP-Imp inh 6, Runt-SMMHC FRET 2, Runt-CBFb FRET 4, LANA-H2A inh 17*, HDAC3 inh 3 and CaV13 ICDI inh -4.
`CCC(=O)N1CCN(c2ccc(NC(=S)NC(=O)c3cc4ccccc4o3)cc2)CC1` gave RanGTP-Imp inh 6, LANA-H2A inh 94*, HDAC3 inh 0 and CaV13 ICDI inh -5.
O=C(c1cccc(Cl)c1)N1CCC(=O)N(C(COCc2ccccc2)Cc2ccccc2)CC1 (stereo not given) was read as RanGTP-Imp inh -4, Runt-SMMHC FRET 1, Runt-CBFb FRET -4, LANA-H2A inh -13, HDAC3 inh 7 and CaV13 ICDI inh 55*.
`OC(c1ccc(Cl)c(Cl)c1)c1ncc(-c2ccccc2C(F)(F)F)[nH]1` (stereo not given) gave CaV13 ICDI inh -4.
CCN(CC)/C(Sc1ccccc1)=C(\C(Cl)=C(Cl)Cl)[N+](=O)[O-] was read as RanGTP-Imp inh -1, Runt-SMMHC FRET 4, Runt-CBFb FRET -1, LANA-H2A inh 70*, HDAC3 inh 5 and CaV13 ICDI inh 5.
COc1ccccc1CNC(=O)COC(=O)/C=C/c1ccc2ccccc2n1 was read as LANA-H2A inh 17*, HDAC3 inh 0 and CaV13 ICDI inh -5.
`CCCN1C(=O)c2cccc3c(N4CCCCC4)ccc(c23)C1=O` gave RanGTP-Imp inh -179, Runt-SMMHC FRET -139, Runt-CBFb FRET -276, LANA-H2A inh 13, HDAC3 inh 0 and CaV13 ICDI inh -13.
`Cn1c(=O)n(Cc2ccccc2)c2ccccc21` gave RanGTP-Imp inh 2, Runt-SMMHC FRET -2, Runt-CBFb FRET -1, LANA-H2A inh -3, HDAC3 inh 5 and CaV13 ICDI inh -8.
Screening Cc1ccc(S(=O)(=O)/N=C2/C=C(Sc3ncn[nH]3)C(=O)c3ccccc32)c(C)c1 returned Runt-SMMHC FRET 45, Runt-CBFb FRET 7, LANA-H2A inh -15 and HDAC3 inh 38*.
For CC1CCN(S(=O)(=O)c2ccc(NC(=O)Cc3ccc(S(=O)(=O)N4CCOCC4)s3)cc2)CC1 the results were RanGTP-Imp inh 3, LANA-H2A inh active, HDAC3 inh -4 and CaV13 ICDI inh -3.
Screening CC12CCC(C(=O)NCc3ccccc3Cl)(CC1=O)C2(C)C (stereo not given) returned RanGTP-Imp inh 0, Runt-SMMHC FRET 1, Runt-CBFb FRET 1, LANA-H2A inh 0, HDAC3 inh 0 and CaV13 ICDI inh -9.

Screening data (PubChem BioAssay)
